Results from ChEMBL document CHEMBL2163319, “Stereoselective synthesis and antiviral activity of methyl-substituted cycloSal-pronucleotides” (J Med Chem, 2012).

Experiments:
[1] = Hydrolysis half life in human CEM cell extracts at pH 6.9; type: ADME, CCRF-CEM
Procedure, shortened: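 CEM cell extracts (pH 6.9) incubated with the triester, added from a 3.0 mM DMSO stock, and sampled at several incubation times. Hydrolysis half-life determined.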

[2] = tested on: Human immunodeficiency virus 2; experiment: Antiviral activity against HIV-2 infected in thymidine kinase deficient CEM cells assessed as inhibition of virus-induced cytopathicity after 4 days; type: functional, organism-based; conditions: Human immunodeficiency virus 2, CCRF-CEM, 96 h
Procedure, shortened: (§1)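 Wild-type CEM/0 or thymidine kinase-deficient CEM/TK- T-lymphocyte cultures infected with HIV-1 or HIV-2 and exposed to virus and compound together for 4 days. Giant cell formation (virus-induced cytopathicity) scored by microscopy; value is the 50% effective concentration.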

[3] = tested on: Human immunodeficiency virus 1; experiment: Antiviral activity against HIV-1 infected in wild type CEM cells assessed as inhibition of virus-induced cytopathicity after 4 days; type: functional, organism-based; conditions: Human immunodeficiency virus 1, CCRF-CEM, 96 h; procedure, shortened: as §1
[4] = Cytotoxicity against human CEM cells; type: cell-based; conditions: CCRF-CEM (CEM) cells
[5] = Hydrolysis half life in 25 mM phosphate buffer at pH 7.3 by reversed HPLC analysis; type: physicochemical
[6] = tested on: Human immunodeficiency virus 2; experiment: Antiviral activity against HIV-2 infected in wild type CEM cells assessed as inhibition of virus-induced cytopathicity after 4 days; type: functional, organism-based; conditions: Human immunodeficiency virus 2, CCRF-CEM, 96 h; procedure, shortened: as §1

| Structure (SMILES) | half-life [1] [h] | EC50 [2] [nM] | EC50 [3] [nM] | CC50 [4] [nM] | half-life [5] [h] | EC50 [6] [nM] |
| --- | --- | --- | --- | --- | --- | --- |
| Cc1cccc2c1O[P@@](=O)(OC[C@@H]1C=C[C@H](n3cc(C)c(=O)[nH]c3=O)O1)OC2 | 8.7 | 3200 | 480 | 179000 | 9.2 | 1100 |
| Cc1cccc2c1O[P@](=O)(OC[C@@H]1C=C[C@H](n3cc(C)c(=O)[nH]c3=O)O1)OC2 | 18 | 160 | 90 | 39000 | 22.1 | 170 |
| Cc1cn([C@H]2C=C[C@@H](CO)O2)c(=O)[nH]c1=O [STAVUDINE] |  | 150000 | 780 | > 250000 |  | 1300 |
